# OX1R antag-1 – OX1R (HCRTR1) antagonists, primary screen, fluorescence, CHO/OX1R cells, Fluo-8 calcium, orexin A; Orexin/Hypocretin receptor type 1 (Homo sapiens), O43613; inhibition, % at 5 µM; actives 0.43% (n = 330,000); Fluo-8 calcium fluorescence; AID 434989, 2010;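 active = inhibition above its plate's threshold, mean inhibition of all tested compounds on the plate plus 3 SD, cut at about 37% in these data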;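 also: 0% = orexin A challenge wells and 100% = SB-334867-A antagonist wells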
# OX1R antag-2 – antagonists of human orexin 1 receptor (OX1R) | Orexin/Hypocretin receptor type 1 (Homo sapiens), O43613 | OX1R-expressing cells, FRET antagonist read-out | inhibition, % at 6.6 µM | actives 1.8% (n = 330,000) | AID 485270, 2010; in the data active = inhibition mostly above about 38%, no sharp cut-off; inactive = mostly below about 40%;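 also: 0% = agonist challenge alone and 100% = reference antagonist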
# GPR7 antagonist – GPR7 receptor antagonists, primary screen, cell-based, fluorescence, single concentration | Neuropeptides B/W receptor type 1 (Homo sapiens), P48145 | inhibition, % at 4.4 µM | actives 1.1% (n = 290,000) | GPR7-expressing cells, fluorescence antagonist assay; in the data active = inhibition above about 16%, passing the limit was not always enough;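 also: cells stimulated with the agonist NPW; 0% = agonist with vehicle and 100% = vehicle without agonist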
# Target sequence (P48145 whole entry, looked up): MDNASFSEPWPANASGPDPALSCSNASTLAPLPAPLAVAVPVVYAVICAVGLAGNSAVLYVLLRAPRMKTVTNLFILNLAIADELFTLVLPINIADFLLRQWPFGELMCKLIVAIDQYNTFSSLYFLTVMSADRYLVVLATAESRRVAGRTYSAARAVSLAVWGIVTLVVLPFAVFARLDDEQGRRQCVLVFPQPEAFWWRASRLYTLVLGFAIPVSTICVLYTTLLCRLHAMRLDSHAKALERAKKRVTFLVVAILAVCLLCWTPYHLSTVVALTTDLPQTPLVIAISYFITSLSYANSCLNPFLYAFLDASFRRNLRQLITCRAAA
# TAAR1 antag – human TAAR1 antagonists, primary screen, Fluo-8 calcium fluorescence, CHO RD-HGA16 cells | AID 624466, 2012 | Trace amine-associated receptor 1 (Homo sapiens), Q96RJ0 | antagonist | actives 1.5% (n = 360,000) | inhibition, % at 3 µM;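 active = inhibition above a per-plate cutoff, the mean inhibition of test compounds on that plate plus 3 SD, cut at about 49% in these data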;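 also: 0% = DMSO plus EC80 beta-PEA response and 100% = DMSO alone without agonist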
# Target sequence (Q96RJ0 whole entry, looked up): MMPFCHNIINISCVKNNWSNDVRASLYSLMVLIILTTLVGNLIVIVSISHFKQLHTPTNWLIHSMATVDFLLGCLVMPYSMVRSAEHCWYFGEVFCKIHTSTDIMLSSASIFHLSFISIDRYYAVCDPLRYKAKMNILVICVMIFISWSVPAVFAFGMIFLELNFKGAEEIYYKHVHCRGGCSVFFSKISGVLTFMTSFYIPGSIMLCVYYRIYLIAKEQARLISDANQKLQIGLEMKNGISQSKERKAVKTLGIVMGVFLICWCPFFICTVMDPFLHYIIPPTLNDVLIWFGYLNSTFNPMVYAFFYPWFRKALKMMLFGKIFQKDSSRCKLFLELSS
#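 Assay system: CHO-derived RD-HGA16 cells stably expressing human TAAR1 plus Gα16. Timing: 140 s kinetic read after compound, 140 s after agonist. Technique: kinetic Fluo-8 calcium fluorescence measurement. Measure: % inhibition of agonist calcium response.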
# CHO parental Ca – ATP-evoked calcium signal inhibitors, parental CHO, primary screen, counter-screen for OX1R antagonist project, cell-based, fluorescence, Fluo-8 calcium dye; AID 463079, 2010; actives 0.63% (n = 330,000); inhibition, % at 5.6 µM; parental CHO-K1, ATP-induced calcium, Fluo-8 fluorescence;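 active = inhibition above that plate's mean sample inhibition plus 3 SD, cut at about 26% in these data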;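 also: 0% = ATP-challenged DMSO wells and 100% = DMSO wells without ATP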
#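 test system = CHO parental line | reagent = ATP stimulus | measured by = intracellular calcium via Fluo-8 no-wash fluorescent dye | control set = ATP and no-ATP DMSO wells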
# TAAR1 agonist – human TAAR1 agonists, primary screen, Fluo-8 calcium fluorescence, CHO RD-HGA16 cells; Trace amine-associated receptor 1 (Homo sapiens), Q96RJ0; vehicle wells 0%, saturating PEA agonist 100%; activation, % at 3 µM; actives 0.99% (n = 360,000);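 active = activation above the mean activation of all test compounds in the run plus 3 SD, cut at about 38% in these data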
#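 Signal – calcium-sensitive Fluo-8 signal, excitation 470-495, emission 515-575 nm · System – RD-HGA16 (CHO) cells co-expressing Gα16 and hTAAR1 · Incubation – 17-24 h seeding, 75 min 37 °C dye, 30 min RT · Compound dosing – 3 µM single concentration · Repeats – no replicates (n 1)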
# GPR7 antag cf – GPR7 receptor antagonists, confirmation, cell-based, fluorescence, single concentration | shares compounds with GPR7 antagonist | GPR7-expressing cells, calcium fluorescence antagonist mode | inhibition, % at 4.4 µM | actives 52% (n = 2,400) | AID 1952, 2009; in the data active = inhibition above about 24%;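 also: stimulated with the GPR7 agonist NPW; 0% = agonist plus vehicle and 100% = vehicle alone without agonist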
# MCHR1 antag – MCHR1 antagonists in cells, counter-screen for GPR7 antagonist project, cell-based, fluorescence, human; AID 2148, 2009; MCHR1-expressing cells, fluorescence antagonist assay; inhibition, % at 4.4 µM; shares compounds with GPR7 antagonist; actives 62% (n = 2,400); in the data active = inhibition above about 22%;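 also: 0% = vehicle with agonist and 100% = vehicle without agonist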
# OX1R Fluo8 conf – OX1R (HCRTR1) antagonists, confirmation, fluorescence, CHO/OX1R cells, Fluo-8 calcium, orexin A; shares compounds with OX1R antag-1; actives 38% (n = 1,100); orexin A calcium Fluo-8 fluorescence; inhibition, % at 5 µM; in the data active = inhibition above about 29%;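 also: 0% = agonist challenge alone and 100% = reference antagonist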
# CHO Ca counter – ATP-evoked calcium inhibition in parental CHO, counter-screen for OX1R antagonist project, cell-based, fluorescence, CHO-K1, triplicate. shares compounds with OX1R antag-1. inhibition, % at 5.6 µM. AID 492965, 2010. actives 9.3% (n = 1,100). ATP-induced calcium, Fluo-8 fluorescence;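 active = inhibition above a per-plate limit, the mean inhibition of that plate's test compounds plus 3 SD, cut at about 25% in these data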;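 also: 0% = ATP challenge with DMSO and 100% = DMSO without ATP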
# OX1R HTRF confirm – OX1R (HCRTR1) antagonists, confirmation, cell-based, HTRF; inhibition, % at 6.6 µM; shares compounds with OX1R antag-2; actives 49% (n = 1,800); OX1R-expressing cells, HTRF antagonist assay; in the data active = inhibition above about 55%;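 also: CHO cells expressing OX1R stimulated with orexin A at about EC80; 0% = agonist challenge alone and 100% = reference antagonist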
# CHO-K1 HTRF cnt – signal inhibition in parental CHO-K1 cells, counter-screen for OX1R antagonist project, cell-based, HTRF; shares compounds with OX1R antag-2; HTRF counterscreen; inhibition, % at 6.6 µM; actives 48% (n = 1,800); AID 493232, 2011; in the data active = inhibition above about 17%;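 also: 0% = agonist challenge with vehicle and 100% = vehicle alone without agonist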
# * marks the source's active call; other numbers are inactive results; x = no result given. This is a sample that favours compounds with a hit; in the whole collection about 4.6% have one here.
SMILES,OX1R antag-1,OX1R antag-2,GPR7 antagonist,TAAR1 antag,CHO parental Ca,TAAR1 agonist,GPR7 antag cf,MCHR1 antag,OX1R Fluo8 conf,CHO Ca counter,others
CCS(=O)(=O)c1ncc(Cl)c(C(=O)Nc2ccc(C)cc2)n1,28.3,51.0,53.2*,9.6,26.0,3.0,52.1*,84.2*,32.0*,20.4,
COCCCNC(=O)/C=C1\Sc2ccccc2N(Cc2ccccc2F)C1=O,3.7,85.6*,x,-7.2,-18.5,2.0,x,12.3,x,x,OX1R HTRF confirm=76.6*;CHO-K1 HTRF cnt=3.4
O=C(Nc1ccccc1)Nc1cccc(C(F)(F)F)c1,33.2,64.3,27.3*,17.2,10.3,19.1,40.5*,60.6*,-0.2,20.8,
O=C(Nc1ncn[nH]1)c1ccc(Cl)c(S(=O)(=O)N2CCCCCC2)c1,29.2,11.6,-3.5,-3.7,-2.6,1.6,x,x,1.0,7.2,
Cn1c(C(=O)Nc2ccc3c(c2)OCO3)cc2c(=O)n(C)c3ccccc3c21,-10.7,12.3,-7.9,-1.0,-6.6,1.2,x,x,x,x,
O=C(CN1CCC(c2nc3ccccc3s2)CC1)NCc1cccs1,51.8*,2.6,48.1*,25.2,3.8,8.7,39.2*,57.5*,-5.4,-1.9,
Cc1cc(Cl)c(OCCCCNC(C)(C)C)c(Br)c1,-13.9,21.3,-9.0,x,-18.8,x,x,x,x,x,
COc1ccc(-c2cc(NC(C)=O)c3ncc(-c4ccc(OC)c(OC)c4)n3c2)cc1OC,x,x,x,-0.5,x,1.6,x,x,x,x,
COc1ccc(NC(=O)COc2ccccc2Cc2ccccc2)cc1S(N)(=O)=O,26.7,25.6,42.0*,-5.3,12.7,4.7,45.1*,57.3*,19.2,14.6,
CC(C)CN1C(=O)C(=O)N(CC(=O)NCc2ccc3c(c2)OCO3)C1=O,-13.1,20.0,4.8,2.7,-11.2,7.6,x,x,x,x,
CCOC(=O)CN1C(=O)NC(C)(c2ccc(OC(F)F)cc2)C1=O (configuration not stated),-12.2,12.2,4.9,-14.4,13.5,14.9,x,x,x,x,
Cc1ccc(C(CC(=O)N2CCNCC2)c2ccccc2)c(O)c1C (configuration not stated),34.4,2.3,33.2*,-1.8,-4.2,3.9,22.1,20.6,41.0*,31.3*,
O=C(Nc1ccc(C(=O)NCCCN2CCN(c3ccc(F)cc3)CC2)cc1)C1=CSCCO1,28.3,0.5,36.4*,23.4,17.4,45.4*,55.6*,73.9*,43.8*,27.2*,
Cc1cccc(N=Nc2c(N)n[nH]c2-c2ccc(Cl)cc2)c1,26.7,7.0,-14.9,-16.0,20.7,33.2,x,x,-4.7,-7.0,
CC(=O)Nc1ccc(-c2nnc(SCC(=O)Nc3ccc4c(c3)oc3ccccc34)n2C)cc1,25.4,13.1,13.5,-6.2,12.0,1.4,x,x,-0.8,-2.3,
COc1ccccc1N(CC(=O)NC1CCCC1)C(=O)c1oc(C(C)(C)C)cc1C,40.8*,52.3*,43.6*,9.1,-23.6,20.3,37.3*,47.7*,20.0,3.5,OX1R HTRF confirm=64.0*;CHO-K1 HTRF cnt=0.8
CCOC(=O)c1nn(-c2ccccc2C)c(=O)c(C#N)c1C,-5.9,126.7*,29.3*,9.1,1.5,5.2,-12.0,2.6,x,x,OX1R HTRF confirm=65.4*;CHO-K1 HTRF cnt=43.0*
CCOc1ccccc1N1CCN(C(=O)CNC(=O)c2sc3ccccc3c2Cl)CC1,-33.2,19.5,-17.2,27.1,-27.7,-0.6,x,x,x,x,
Cc1ccc(CNC(=O)Cn2nnc(C(=O)Nc3cccc(C)c3C)c2N)cc1,-6.4,21.1,8.3,-16.9,-3.0,2.8,x,x,x,x,
O=S(=O)(NC1CC1)c1ccc(S(=O)(=O)N2CCCc3ccccc32)cc1,81.7*,37.4*,22.0*,42.7,0.8,3.9,29.7*,28.5*,60.5*,4.5,OX1R HTRF confirm=61.8*;CHO-K1 HTRF cnt=-1.2
Cc1ccc(-c2csc(N3CCN(CCCn4c(C(F)(F)F)nc5ccccc54)CC3)n2)cc1,-45.0,6.3,9.8,32.5,-22.2,-0.8,x,x,x,x,
OC(CNCC1CCCO1)Cn1c2ccc(Cl)cc2c2cc(Cl)ccc21 (configuration not stated),25.7,7.7,53.0*,29.5,14.7,19.5,53.1*,54.0*,x,x,
